dFosB activator: enhances mouse delta FosB homodimer DNA binding. activation, % at 25 µM. P13346. purified delta FosB, TAMRA-CDK5 oligo fluorescence polarization; percent of positive-control signal above neutral wells. 340,000 tested, 0.99% active;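 active = mean activation above about 17%, with every replicate also reaching it, limit read from the data, passing the limit was not always enough; inconclusive = only one of the two conditions met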
Target sequence (P13346 whole entry, looked up): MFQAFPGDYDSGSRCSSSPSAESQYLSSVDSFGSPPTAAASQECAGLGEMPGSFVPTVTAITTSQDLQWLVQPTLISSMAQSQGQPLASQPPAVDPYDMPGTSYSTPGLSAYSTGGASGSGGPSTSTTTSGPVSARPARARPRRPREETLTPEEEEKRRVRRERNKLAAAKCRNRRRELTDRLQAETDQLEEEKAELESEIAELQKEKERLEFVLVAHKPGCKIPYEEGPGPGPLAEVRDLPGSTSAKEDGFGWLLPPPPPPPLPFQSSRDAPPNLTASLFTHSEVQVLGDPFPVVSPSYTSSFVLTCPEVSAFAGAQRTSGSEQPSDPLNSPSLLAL
SR-BI uptake up: activators of SR-BI mediated HDL lipid uptake. CHO ldlA[mSR-BI] cells, DiI-HDL uptake fluorescence, 3 h; 100 = double the neutral-control signal. activation, % at 12.5 µM. 320,000 tested, 0.096% active;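 active = mean replicate activation of at least 60% and every replicate at or above 60%; inconclusive = mean or all-replicate condition met, but not both; inactive = mean below 60% and not all replicates reaching 60%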;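 note: 0% = median plate neutral-control signal and 100% = twice that signal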
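Test system: SR-BI-overexpressing, LDLR-lacking CHO cells; Medium: Ham's F12 with 0.5% BSA, HEPES 25 mM, pH 7.4; Schedule: 3 h, 37 °C; Technique: bottom-read fluorescence, 550/595 nm.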
CAL PDZ FP-1: CAL PDZ (human) peptide binding inhibition. Q9HD26. purified CAL PDZ, TMR-peptide fluorescence polarization, 1 h. inhibition, % at 24.9 µM. 300,000 tested, 0.92% active;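 active = mean inhibition of at least 30% with at least half of replicates also reaching 30%; inconclusive = no clear call, values can overlap the other calls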;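 note: 0% = DMSO neutral control and 100% = excess unlabeled competitor peptide PRC23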
SR-BI DiI inh: mouse SR-BI HDL lipid transfer inhibition; ldlA[mSR-BI] CHO cells, DiI-HDL uptake fluorescence, 3 h; Q61009; inhibition, % at 12.5 µM; 320,000 tested, 0.96% active;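 active = mean replicate inhibition of at least 70% and a set share of replicates each scoring 70 or more; inconclusive = meets just one of the two criteria; inactive = fails both criteria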;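 note: 0% = median of neutral control wells and 100% = median of positive control wells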
CAL PDZ FP-2: inhibitors of human CAL PDZ peptide binding; purified CAL PDZ, TMR-peptide fluorescence polarization, 1 h; 330,000 tested, 0.02% active; inhibition, % at 20 µM;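 active = highest replicate inhibition of at least 40%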;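 note: plate controls were DMSO neutral control wells for no effect and unlabeled competitor peptide control wells for full effect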
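Control set: unlabelled peptide and DMSO controls / Material: purified CerCALP PDZ construct / Timing: 1 h incubation at room temperature before polarization reading / Doses: 20 µM, one dose / Detection: fluorescence polarization (mP)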
Starred values were filed as active, the others as inactive; ? = inconclusive; . = not tested or not shown. This is a sample that favours compounds with a hit; in the whole collection about 2.8% have one here.

SMILES	dFosB activator	SR-BI uptake up	CAL PDZ FP-1	SR-BI DiI inh	CAL PDZ FP-2
CCOc1cc(/C=C2/NC(=O)N(CC(=O)Nc3cccc(C)c3)C2=O)ccc1OCC(N)=O	10	-35	1	35	-1
CCOc1cc(/C=N/NC(=O)c2ccc(CN3CCOCC3)cc2)ccc1OC	6	-48	-3	48	-2
O=C(Nc1ccc2oc(=O)ccc2c1)c1ccc(-c2ccccc2[N+](=O)[O-])o1	11	-78	-1	78*	-1
CCC(=O)Nc1cccc(NC(=S)NC(=O)c2ccccc2)c1	-8	-7	-13	7	0
Cc1nc2ccc3nc(NC(=O)C4COc5ccccc5O4)sc3c2s1 (centres undefined)	?	-44	-4	44	0
c1ccc(C2Nc3cccc4cccc(c34)N2)cc1	-1	-20	1	20	2
CN(C)C(=O)CSc1n[nH]c(=O)n1CCc1ccccc1	-5	14	-3	-14	-3
O=C(COc1cccc2cccnc12)N/N=C/c1ccccc1O	5	.	-2	.	-5
COc1ccc(Cl)cc1NC(=O)C(C)OC(=O)c1ccc(NS(=O)(=O)c2ccc3[nH]c(=O)[nH]c3c2)cc1 (centres undefined)	-2	31	-14	-31	-3
O=C(Nc1ccncc1)C1CCN(S(=O)(=O)c2cccs2)CC1	-2	15	-3	-15	-2
CC(C1CC1)N(Cc1ccccc1)C(=S)Nc1ccccc1Cl (centres undefined)	1	-18	88*	18	-1
CC1=C(C(N)=O)C(c2ccc(Cl)cc2Cl)n2ncnc2N1 (centres undefined)	-4	14	38*	-14	0
CCN(CC1COc2ccccc2O1)C(=S)NC1CC2CCC1C2 (centres undefined)	-2	1	.	-1	0
CC(Sc1ncn[nH]1)C(=O)Nc1cc(C(F)(F)F)ccc1Cl (centres undefined)	-8	-2	1	2	-1
CN1CCN(C(=O)c2cc(Cl)cc(Cl)c2)CC1	9	-6	64*	6	.
CC1N(C)c2cc(NC(=O)c3ccco3)ccc2C1(C)C (centres undefined)	145*	139*	-193	-140	-38
COc1ccc(S(=O)(=O)N2CCSCC2)cc1C(N)=O	3	-1	5	1	0
O=C(Nc1ccccn1)c1cc2cc([N+](=O)[O-])ccc2s1	?	-56	.	56	-1
COc1ccc(C(OC(=O)c2ccco2)C(=O)NC2CCCC2)cc1OC (centres undefined)	-4	14	-2	-14	-3
COc1ccc(/C=C2\Sc3ccc(C(=O)NCCCN4CCCC4)cc3N(C)C2=O)cc1OC	-28	-78	-5	78*	-3
O=[N+]([O-])c1cccc(NC(=S)Nc2nc(-c3ccccc3Cl)cs2)c1	-1	-84	5	84*	-2
CCCCn1c(N)c(N(C)C(=O)c2cn(-c3ccccc3)nc2-c2ccccc2)c(=O)[nH]c1=O	-7	4	2	-4	0
CCCc1ccc(OCc2ccc(C(=O)N/N=C/c3cccnc3)o2)cc1	-4	-5	-1	5	-2
COc1cc(C2C(C#N)=C(N)N(N(C)C)C3=C2C(=O)CC(C)(C)C3)cc(OC)c1OC (centres undefined)	-3	2	44*	-2	-1
CC1=NN(c2nc(-c3ccc(C)cc3)cs2)C(=O)C1N=Nc1ccc(C(N)=O)cc1 (centres undefined)	-18	-81	.	81*	1
SMILES	dFosB activator	SR-BI uptake up	CAL PDZ FP-1	SR-BI DiI inh	CAL PDZ FP-2
Cc1nn2c(NC(C)C)c3c(nc2c1-c1ccccc1)CCC3	2	104*	.	-104	-1
CCCCN(CC)CCCNC(=O)c1cn(C)c(=O)c2c1c1ccccc1n2C	-2	24	37*	-24	.
COc1ccc(/C=C2\SC(=S)N(CCCC(=O)NNC(=O)c3ccccc3O)C2=O)cc1	45*	-110	5	110*	0
CC(=NNC(=O)c1ccncc1)c1ccc2ccccc2c1O	-7	-127	-3	127*	1
O=C(COc1ccc(F)cc1Br)N1CCN(S(=O)(=O)/C=C/c2ccccc2)CC1	-13	-10	54*	10	-1
Cc1cc(N/N=C/c2ccc(O)cc2O)nc(-c2ccccc2O)n1	-2	-114	-3	114*	0
COc1cc(NC(=O)c2ccc(Br)o2)ccc1NC(=O)c1ccccc1Cl	-6	-83	-3	83*	-4
CCOc1cc(NC(=O)c2ccccn2)c(OCC)cc1NC(=O)c1cccc(C)c1	-3	-71	5	71*	0
COc1cc(C(=O)Nc2ccc(NC(=O)c3ccco3)nc2)cc(OC)c1OC	-14	-72	4	72*	-4
Cc1ccc2c(cnn2C(=O)CCC(=O)N2CCCCC2)c1	-4	15	.	-15	-1
O=C(COC(=O)c1ccccc1O)Nc1cccc(S(=O)(=O)NC2=NCCCCC2)c1	-12	-13	35*	13	-2
COc1ccc2ccccc2c1/C=N/O	-3	1	36*	-1	-1
Cc1ccc2nc(-c3ccc(NC(=O)CSc4nccc(=O)[nH]4)cc3)sc2c1	-2	2	-12	-2	-2
COc1cc(-c2noc(CCCC(=O)Nc3cccnc3)n2)cc(OC)c1OC	3	15	69*	-15	-1
CCOCCn1c(=O)c2c(nc3n2CC(C)CN3CCc2ccccc2)n(C)c1=O (centres undefined)	-5	-4	-3	4	-2
Cc1ccc(-c2n[nH]c(=O)c3ccccc23)cc1S(=O)(=O)NCC1CCCO1 (centres undefined)	-9	.	.	.	-2
Cc1ccc(N2C(=O)c3cccc4cccc(c34)C2=O)cc1	0	8	4	-8	0
Cc1ccc2c(c1)c(C1=NC(=S)NC1=O)c(O)n2C	-11	-6	30*	6	-1
O=C(CSc1nc2ccc(Cl)cc2[nH]1)Nc1ccc2[nH]c(=O)[nH]c2c1	-11	-21	-3	21	-1
CN1CCN(c2nc(-c3ccccc3)ncc2S(=O)(=O)c2ccccc2)CC1	-4	-38	0	38	-2
CCc1cc2c(Nc3ccc(O)cc3)nc(C)nc2s1	-6	-4	0	4	-1
CC(C)OCCCN1CC(=O)N2C(c3cccc([N+](=O)[O-])c3)c3[nH]c4ccccc4c3C[C@H]2C1=O (some centres undefined)	-7	-81	-8	81*	0
O=C(NCCc1ccccc1)C1CCN(C2CCN(Cc3ccco3)CC2)CC1	3	26	30*	-18	12
CCn1c(=O)c2c(nc3n2CCN3c2ccccc2)n(C)c1=O	2	11	-4	-11	0
COc1ccc(/C=C(/NC(=O)c2ccccc2)C(=O)N/N=C/c2sccc2C)cc1	0	-78	0	78*	0
COc1ccc(NC(=O)Nc2cccc3ccccc23)c(OC)c1	-4	-71	3	71*	-2
COc1ccccc1C(=O)NC(=O)COC(=O)c1ccc(Br)o1	-3	31	-1	-31	0

Source: PubChem BioAssay (Broad Institute)
